Data published in ChEMBL document CHEMBL4428077, “Synthesis and Biological Evaluation of N-((1-(4-(Sulfonyl)piperazin-1-yl)cycloalkyl)methyl)benzamide Inhibitors of Glycine Transporter-1” (J Med Chem, 2016).
Values belong to the compound of their own block, whether it stands above or below them. The source made the active and inactive calls. The rule behind the calls is not given here.

Legend:
[1] = Intrinsic clearance in cynomolgus monkey; type: ADME, Macaca fascicularis
Cytochrome P450 2C19 = Cytochrome P450 2C19 (Homo sapiens, UniProt P33261); test: Inhibition of CYP2C19 (unknown origin); type: ADME
Chain of Cytochrome P450 2C19 (P33261 whole entry): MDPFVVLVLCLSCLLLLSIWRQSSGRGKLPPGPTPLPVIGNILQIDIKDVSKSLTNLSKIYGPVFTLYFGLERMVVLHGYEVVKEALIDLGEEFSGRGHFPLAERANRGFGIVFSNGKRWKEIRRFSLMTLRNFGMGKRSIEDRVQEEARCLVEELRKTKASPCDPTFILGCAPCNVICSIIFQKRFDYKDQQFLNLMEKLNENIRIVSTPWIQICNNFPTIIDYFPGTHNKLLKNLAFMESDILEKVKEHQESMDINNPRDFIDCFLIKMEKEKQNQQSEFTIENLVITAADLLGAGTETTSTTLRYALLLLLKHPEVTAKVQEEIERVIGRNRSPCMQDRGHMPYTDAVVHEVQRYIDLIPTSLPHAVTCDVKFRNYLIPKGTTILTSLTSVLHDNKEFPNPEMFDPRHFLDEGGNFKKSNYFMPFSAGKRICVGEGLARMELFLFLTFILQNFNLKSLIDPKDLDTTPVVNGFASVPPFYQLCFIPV

[2] = Total clearance in cynomolgus monkey at 1 mg/kg, iv or 5 mg/kg, po measured up to 12 or 24 hrs post dose by LC-MS/MS analysis; type: ADME, organism-based, Macaca fascicularis; conditions: in vivo
In short: (§1)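 Three female cynomolgus monkeys per group, single dose: IV 1.5 μmol/kg in 5% DMSO/10% Solutol in saline, pH 6.5 (2 mL/kg), or PO 7.8 μmol/kg in 5% Solutol in 20% Captisol, 25 mM PBS, pH 2 (5 mL/kg). Parameters come from plasma concentration–time data; mean ± SD.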

[3] = Cmax in cynomolgus monkey plasma at 5 mg/kg, po by LC-MS/MS analysis; type: ADME, organism-based, Macaca fascicularis; parameters: dose 5 mg/kg, route oral
In short: (§2)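 Single-dose PK in female cynomolgus monkeys, n = 3 per group: 1.5 μmol/kg IV in 5% DMSO/10% Solutol in saline, pH 6.5 (2 mL/kg), or 7.8 μmol/kg PO in 5% Solutol in 20% Captisol, 25 mM PBS, pH 2 (5 mL/kg). Plasma parameters reported as mean ± SD.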

[4] = Tmax in cynomolgus monkey plasma at 5 mg/kg, po by LC-MS/MS analysis; type: ADME, organism-based, Macaca fascicularis; in short: as §1
[5] = Apparent terminal half life in Sprague-Dawley rat plasma at 10 mg/kg, po or 2 mg/kg, iv administered as single dose by LC-MS/MS analysis; type: ADME, organism-based; conditions: read-out: betat1/2(app) (converted)
In short: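 Single-dose PK in drug-naive adult male Sprague−Dawley rats, n = 3 per group: 3.1 μmol/kg IV in 5% DMSO/10% Solutol in saline (5 mL/kg), or 15.7 μmol/kg PO in 5% Solutol/10% Captisol in 25 mM PBS, pH adjusted to 2 with HCl. Plasma parameters reported as mean ± SD.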

[6] = Apparent terminal half life in cynomolgus monkey plasma at 1 mg/kg, iv or 5 mg/kg, po by LC-MS/MS analysis; type: ADME, organism-based, Macaca fascicularis; conditions: read-out: betat1/2(app) (converted); in short: as §2
[7] = AUClast in cynomolgus monkey plasma at 1 mg/kg, iv or 5 mg/kg, po measured up to 12 or 24 hrs post dose by LC-MS/MS analysis; type: ADME, organism-based, Macaca fascicularis; in short: as §2
[8] = Drug level in po dosed Sprague-Dawley rat brain measured 2 hrs post dose by LC-MS/MS analysis; type: ADME, organism-based; conditions: in vivo
[9] = Drug level in cynomolgus monkey plasma at 3 mg/kg, po measured at 1 hr post dose by LC-MS/MS analysis; type: ADME, organism-based, Macaca fascicularis
[10] = Drug level in cynomolgus monkey plasma at 3 mg/kg, po measured at 12 hrs post dose by LC-MS/MS analysis; type: ADME, organism-based, Macaca fascicularis
[11] = Drug level in cynomolgus monkey plasma at 10 mg/kg, po measured at 1 hr post dose by LC-MS/MS analysis; type: ADME, organism-based, Macaca fascicularis
In short: (§3)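 Cynomolgus monkeys (n = 3/group) fitted with subcutaneous CSF ports were dosed orally at 0.4−15.7 μmol/kg in 5% Solutol plus 20% Captisol in 25 mM PBS, pH 2. CSF (about 0.30 mL) and blood were sampled predose and at 0.5, 1, 2, 3, 4, 8, 12 and 24 h. Quantitation limit 1.0 ng/mL; mean ± SD.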

[12] = Drug level in cynomolgus monkey plasma at 10 mg/kg, po measured at 2 hrs post dose by LC-MS/MS analysis; type: ADME, organism-based, Macaca fascicularis; in short: as §3
[13] = Drug level in cynomolgus monkey plasma at 10 mg/kg, po measured at 8 hrs post dose by LC-MS/MS analysis; type: ADME, organism-based, Macaca fascicularis
[14] = Drug level in cynomolgus monkey CSF at 10 mg/kg, po measured at 3 hrs post dose by LC-MS/MS analysis; type: ADME, organism-based, Macaca fascicularis, Cerebrospinal fluid; conditions: read-out: Drug uptake; in short: as §3
[15] = Drug level in cynomolgus monkey CSF at 10 mg/kg, po measured at 8 hrs post dose by LC-MS/MS analysis; type: ADME, organism-based, Macaca fascicularis, Cerebrospinal fluid; conditions: read-out: Drug uptake; in short: as §3
[16] = Drug level in cynomolgus monkey CSF at 10 mg/kg, po measured at 12 hrs post dose by LC-MS/MS analysis; type: ADME, organism-based, Macaca fascicularis, Cerebrospinal fluid; conditions: read-out: Drug uptake; in short: as §3
Rattus norvegicus [17] = test: In vivo inhibition of glycine transporter-1 in Sprague-Dawley rat assessed as increase in medial prefrontal cortex glycine level at 3 to 10 mg/kg, po administered through oral gavage measured after 80 to 300 mins by LC-MS/MS analysis relative to control; type: functional; parameters: scale not given: the % may be the effect or the level left
In short: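 Freely moving drug-naive adult male Sprague-Dawley rats, n = 5-6 per group, given 1.5, 4.7 or 15.7 μmol/kg by oral gavage at t = 0. Vehicle was 5% Solutol / 20% Captisol in 25 mM PBS, pH 2. mPFC dialysate was sampled over 5 h and analysed by HPLC-MS/MS. Values were normalized to basal levels (t = -80 to 0 min). Two-way repeated-measures ANOVA with Student-Newman-Keuls test.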

Rattus norvegicus [18] = test: In vivo inhibition of glycine transporter-1 in po dosed Sprague-Dawley rat assessed as increase in CSF glycine level measured 2 hrs post dose by LC-MS/MS analysis; type: functional
In short: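 Drug-naive adult male Sprague-Dawley rats, n = 4-5 per group, given a single oral dose of 0.4, 1.5, 4.7 or 15.7 μmol/kg. Vehicle was 5% Solutol + 10% Captisol in 25 mM PBS, pH 2. At 2 h, rats were killed by CO₂. CSF (50-100 μL) was taken from the cisterna magna, and brain and plasma were also collected. Glycine was measured by LC-MS/MS against a deuterated-glycine internal standard. Results given as % vehicle control (vehicle 30 min post-dose), mean ± SEM. Two-way ANOVA with Tukey test.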

[19] = Drug level in Sprague-Dawley rat CSF at 100 mg/kg, po measured 2 hrs post dose by LC-MS/MS analysis; type: ADME, organism-based, Cerebrospinal fluid; conditions: read-out: Drug uptake
In short: (§4)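 Drug-naive Sprague−Dawley rats (n = 4−5/group) were dosed orally once in 5% Solutol plus 20% Captisol in 25 mM PBS, pH 2, and euthanized 2 h later by CO₂. CSF was drawn from the cisterna magna. Drug was measured in CSF, brain and plasma; data as mean ± SEM.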

[20] = Drug level in Sprague-Dawley rat brain at 30 mg/kg, po measured 2 hrs post dose by LC-MS/MS analysis; type: ADME, organism-based; conditions: read-out: Drug uptake; in short: as §4
Rattus norvegicus [21] = test: In vivo inhibition of glycine transporter-1 in Sprague-Dawley rat assessed as CSF glycine level at 1 mg/kg, po qd for 5 days measured 2 hrs post last dose by LC-MS/MS analysis relative to control; type: functional; parameters: scale not given: the % may be the effect or the level left
In short: (§5)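 Drug-naive Sprague-Dawley rats, n = 5 per group, dosed orally once daily for 5 days with vehicle or 1.6, 4.8 or 16.1 μmol/kg. Vehicle was 5% Solutol / 20% Captisol in 25 mM PBS, pH 2. Killed 2 h or 48 h after the last dose. CSF glycine was expressed as % of vehicle control (vehicle 2 h post last dose), mean ± SEM. Two-way ANOVA with Tukey test.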

Rattus norvegicus [22] = test: In vivo inhibition of glycine transporter-1 in Sprague-Dawley rat assessed as increase in CSF glycine level at 1 to 10 mg/kg, po qd for 5 days measured 48 hrs post last dose by LC-MS/MS analysis; type: functional, organism-based; in short: as §5

CL [1]: 12 microL/ml/min
IC50 (Cytochrome P450 2C19): > 7.2 µM
clearance [2]: 24.9 mL/min/kg
Cmax [3]: 105 ng/mL
Tmax [4]: 1.67 h
half-life [5]: 4.33 h
half-life [6]: 6.27 h
AUC(0-t) at 24 h [7]: 690 ng·h/mL
Drug uptake [8]: Dose-dependent effect
concentration at 1 h [9]: 3.6 ng/mL
concentration at 12 h [10]: < 1 ng/mL
concentration at 1 h [11]: 203 ng/mL
concentration at 2 h [12]: 222 ng/mL
concentration at 8 h [13]: 156 ng/mL
concentration at 3 h [14]: 11.3 ng/mL
concentration at 8 h [15]: 7.6 ng/mL
concentration at 12 h [16]: 5 ng/mL
Compound: CC(NC(=O)c1ccc(C(F)(F)F)cc1Cl)C1(N2CCN(S(=O)(=O)c3cn(C)nn3)CC2)CCC(F)(F)CC1.Cl (single isomer, unassigned; (+))
Activity (Rattus norvegicus [17]): >150%

concentration at 2 h [19]: 7.6 nM
concentration at 2 h [20]: 66.8 nM
Compound: Cl.Cn1cc(S(=O)(=O)N2CCN(C3(CNC(=O)c4ccc(C(F)(F)F)cc4Cl)CCC(F)(F)CC3)CC2)nn1
ED200 (Rattus norvegicus [18]): 1.6 to 4.8 µmol/kg
Activity (Rattus norvegicus [21]): 188%
inhibition (Rattus norvegicus [22]): inactive
